According to ChEMBL document CHEMBL4229483, “Synthesis and evaluation of an orally available "Y"-shaped biaryl peroxisome proliferator-activated receptor δ agonist” (Bioorg Med Chem, 2018):

Assays:
Type in all cases: cell-based
[1] = target: T1, Peroxisome proliferator-activated receptor alpha (Homo sapiens, UniProt Q07869); experiment: Transactivation of human PPARalpha expressed in monkey CV-1 cells coexpressing TK-PPRE-Luc after 24 hrs by luciferase reporter gene assay
T1 sequence (Q07869 whole entry): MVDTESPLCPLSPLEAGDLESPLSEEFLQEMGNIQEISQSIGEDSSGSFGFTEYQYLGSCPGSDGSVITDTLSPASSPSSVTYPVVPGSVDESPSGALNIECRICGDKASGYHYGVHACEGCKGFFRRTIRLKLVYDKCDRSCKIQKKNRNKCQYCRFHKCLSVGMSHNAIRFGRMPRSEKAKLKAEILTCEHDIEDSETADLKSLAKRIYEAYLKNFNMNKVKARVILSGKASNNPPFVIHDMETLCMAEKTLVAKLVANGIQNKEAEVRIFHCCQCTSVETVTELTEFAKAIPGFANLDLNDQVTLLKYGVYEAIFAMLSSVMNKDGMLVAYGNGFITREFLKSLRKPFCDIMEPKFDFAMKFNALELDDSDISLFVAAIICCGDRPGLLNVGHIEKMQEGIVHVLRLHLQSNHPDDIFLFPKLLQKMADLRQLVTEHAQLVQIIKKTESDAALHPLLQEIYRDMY

[2] = target: T2, Peroxisome proliferator-activated receptor gamma (Homo sapiens, UniProt P37231); experiment: Transactivation of human PPARgamma expressed in monkey CV-1 cells coexpressing TK-PPRE-Luc after 24 hrs by luciferase reporter gene assay
T2 sequence (P37231 whole entry): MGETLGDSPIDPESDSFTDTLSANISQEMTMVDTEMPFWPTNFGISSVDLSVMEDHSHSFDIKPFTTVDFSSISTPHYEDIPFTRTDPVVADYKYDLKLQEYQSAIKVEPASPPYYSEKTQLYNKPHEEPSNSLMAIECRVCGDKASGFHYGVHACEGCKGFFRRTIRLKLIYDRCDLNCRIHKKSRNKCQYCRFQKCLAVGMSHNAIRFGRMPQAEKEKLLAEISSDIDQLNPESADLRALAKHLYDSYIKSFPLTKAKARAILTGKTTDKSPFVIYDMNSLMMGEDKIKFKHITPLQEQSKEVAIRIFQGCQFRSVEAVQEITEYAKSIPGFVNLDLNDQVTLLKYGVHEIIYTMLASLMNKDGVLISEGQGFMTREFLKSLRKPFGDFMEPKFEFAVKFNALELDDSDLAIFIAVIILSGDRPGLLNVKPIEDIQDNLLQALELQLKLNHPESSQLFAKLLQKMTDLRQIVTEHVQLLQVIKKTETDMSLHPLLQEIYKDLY

[3] = target: T3, Peroxisome proliferator-activated receptor delta (Homo sapiens, UniProt Q03181); experiment: Transactivation of human PPARdelta expressed in monkey CV-1 cells coexpressing TK-PPRE-Luc after 24 hrs by luciferase reporter gene assay
T3 sequence (Q03181 whole entry): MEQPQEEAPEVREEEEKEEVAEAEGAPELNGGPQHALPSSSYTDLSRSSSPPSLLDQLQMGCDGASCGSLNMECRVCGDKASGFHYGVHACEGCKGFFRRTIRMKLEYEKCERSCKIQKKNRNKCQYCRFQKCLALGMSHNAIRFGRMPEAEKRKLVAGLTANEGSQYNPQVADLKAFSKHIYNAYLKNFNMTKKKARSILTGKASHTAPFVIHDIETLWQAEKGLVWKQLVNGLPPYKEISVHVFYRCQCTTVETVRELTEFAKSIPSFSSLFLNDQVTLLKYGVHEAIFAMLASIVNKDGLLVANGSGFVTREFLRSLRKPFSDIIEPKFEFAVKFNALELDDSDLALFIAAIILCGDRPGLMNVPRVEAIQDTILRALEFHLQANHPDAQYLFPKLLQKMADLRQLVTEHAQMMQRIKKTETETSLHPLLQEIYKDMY
Procedure, shortened: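 Agonist activity tested in transiently transfected CV-1 cells by reporter assay. EC50 is the molar concentration giving 50% of the maximal reporter activity.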

SMILES	EC50 [1]	EC50 [2]	EC50 [3]
Cc1cc(SC(Cc2cc(F)c(F)c(F)c2)c2ccc(-c3ccccc3)cc2)ccc1OCC(=O)O (centres undefined)	> 10 µM	> 10 µM	86 nM
Cc1cc(SC(Cc2cc(F)c(F)c(F)c2)c2ccc(-c3ccc(C(F)(F)F)cc3)nc2)ccc1OCC(=O)O (centres undefined)	> 10 µM	> 10 µM	56 nM
Cc1cc(S[C@@H](Cc2ccccc2)c2ccc(-c3ccc(C(F)(F)F)cc3)cc2)ccc1OCC(=O)O	–	–	6.1 nM
Cc1cc(SC(Cc2cc(F)ccc2F)c2ccc(-c3cc(F)c(F)c(F)c3)cc2)ccc1OCC(=O)O (centres undefined)	> 10 µM	> 10 µM	6.3 nM
Cc1cc(SC(Cc2ccccc2)c2ccc(-c3cc(F)c(F)c(F)c3)cc2)ccc1OCC(=O)O (centres undefined)	> 10 µM	> 10 µM	4.5 nM
Cc1cc(S[C@H](Cc2ccccc2)c2ccc(-c3ccc(C(F)(F)F)cc3)cc2)ccc1OCC(=O)O	–	–	0.7 nM

The remaining lines, values ahead:

EC50 [1]	EC50 [2]	EC50 [3]	SMILES
> 10 µM	> 10 µM	26 nM	Cc1cc(SC(Cc2cc(Cl)ccc2F)c2ccc(-c3ccccc3)cc2)ccc1OCC(=O)O (centres undefined)
> 10 µM	> 10 µM	18 nM	Cc1cc(SC(Cc2ccccc2)c2ccc(-c3cccc(C(F)(F)F)c3)cc2)ccc1OCC(=O)O (centres undefined)
> 10 µM	> 10 µM	5.3 nM	Cc1cc(SC(Cc2cc(Cl)ccc2F)c2ccc(-c3cccc(C(F)(F)F)c3)cc2)ccc1OCC(=O)O (centres undefined)
> 10 µM	> 10 µM	10 nM	Cc1cc(SC(Cc2cc(C(F)(F)F)ccc2F)c2ccc(-c3ccccc3)cc2)ccc1OCC(=O)O (centres undefined)
> 10 µM	> 10 µM	9.1 nM	Cc1cc(SC(Cc2cc(F)ccc2F)c2ccc(-c3cccc(C(F)(F)F)c3)cc2)ccc1OCC(=O)O (centres undefined)
